Results reported in ChEMBL document CHEMBL1157326, “Nortriterpenoids from Schisandra lancifolia” (J Nat Prod, 2006).
Values after ≈ are worked out from the molar mass of the structure shown.

Experiments:
[1] = tested on: Human immunodeficiency virus 1; assay: Antiviral activity against HIV1 3B in human C8166 cells assessed as inhibition of virus-induced cytopathic effect; assay type: functional, organism-based; conditions: Human immunodeficiency virus 1, 3B
Outline: (§1)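 C8166 cells were used for both assays, with AZT as the positive control. Protection from HIV-1 cytopathic effect gave the EC50, and MTT viability on the same cells, run in parallel, gave the CC50.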

[2] = Selectivity index, CC50 for human C8166 cells to EC50 for HIV1 3B; assay type: toxicity, cell-based; conditions: read-out: Ratio CC50/EC50
Outline: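 The ratio is built from a CC50 (MTT viability of C8166 cells) and an EC50 (inhibition of HIV-1 cytopathic effect in C8166 cells), both determined in parallel.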

[3] = Cytotoxicity against human C8166 cells by MTT method; assay type: cell-based; outline: as §1

EC50 [1] [µg/mL] | SMILES | selectivity ratio [2] | CC50 [3] [µg/mL]
0.0033 (≈ 0.0123 µM) | Cc1cn([C@H]2C[C@H](N=[N+]=[N-])[C@@H](CO)O2)c(=O)[nH]c1=O [ZIDOVUDINE] | > 60600 | > 200
88.3 (≈ 151 µM) | CC(=O)O[C@H]1C[C@H]2C(C)(C)O[C@@H]3CC(=O)O[C@@]32C[C@]23CC[C@]4(C)C(=O)[C@@H](C)[C@H]([C@@H]5C=C(C)C(=O)O5)[C@@H]4[C@](O)(O2)C(=O)[C@H]13 [LANCIFODILACTONE J] | > 2.26 | > 200
76.6 (≈ 141 µM) | CC1=C2[C@H]3OC(=O)[C@@H](C)[C@H]3O[C@]34O[C@@]5(CC[C@](C)(C1=O)[C@H]23)C[C@]12OC(=O)C[C@H]1OC(C)(C)[C@@H]2C[C@H](O)[C@H]5C4=O [LANCIFODILACTONE M] | > 2.61 | > 200
100 (≈ 178 µM) | C[C@@H]1C(=O)[C@@]2(C)CC[C@]34C[C@]56OC(=O)C[C@H]5OC(C)(C)[C@@H]6C[C@H](O)[C@H]3C(=O)[C@@]3(O[C@H]5[C@H](OC(=O)[C@]5(C)O)[C@@H]1[C@H]32)O4 [LANCIFODILACTONE L] | > 2 | > 200
96.4 (≈ 177 µM) | CC1=C[C@@H]([C@H]2[C@H](C)C(=O)[C@@]3(C)CC[C@]45C[C@]67OC(=O)C[C@H]6OC(C)(C)[C@@H]7C[C@H](O)[C@H]4C(=O)[C@@](O)(O5)[C@@H]23)OC1=O [LANCIFODILACTONE I] | > 2.08 | > 200
78.5 (≈ 149 µM) | CC1=C[C@@H]([C@H]2[C@H](C)C(=O)[C@@]3(C)CC[C@]45C[C@]67OC(=O)C[C@H]6OC(C)(C)[C@@H]7CC=C4C(=O)[C@@](O)(O5)[C@@H]23)OC1=O [LANCIFODILACTONE K] | > 2.55 | > 200
77.6 (≈ 143 µM) | C[C@@H]1C(=O)[C@@]2(C)CC[C@]34C[C@]56OC(=O)C[C@H]5OC(C)(C)[C@@H]6CC=C3C(=O)[C@@]3(O[C@H]5[C@H](OC(=O)[C@]5(C)O)[C@@H]1[C@H]32)O4 [LANCIFODILACTONE N] | 2.4 | 186 (≈ 343 µM)
